# How the values were obtained:
# Aurora kinase A = Aurora kinase A (Homo sapiens, UniProt O14965, T288D); assay: Inhibition of Aurora kinase A T288D mutant expressed in Escherichia coli BL21 DE3
# [1] = system: T1, Aurora kinase A (Homo sapiens), O14965 [T288D]; assay: Inhibition of Aurora kinase A T288D mutant expressed in Escherichia coli BL21 DE3 at 10 uM
# T1 sequence (whole entry): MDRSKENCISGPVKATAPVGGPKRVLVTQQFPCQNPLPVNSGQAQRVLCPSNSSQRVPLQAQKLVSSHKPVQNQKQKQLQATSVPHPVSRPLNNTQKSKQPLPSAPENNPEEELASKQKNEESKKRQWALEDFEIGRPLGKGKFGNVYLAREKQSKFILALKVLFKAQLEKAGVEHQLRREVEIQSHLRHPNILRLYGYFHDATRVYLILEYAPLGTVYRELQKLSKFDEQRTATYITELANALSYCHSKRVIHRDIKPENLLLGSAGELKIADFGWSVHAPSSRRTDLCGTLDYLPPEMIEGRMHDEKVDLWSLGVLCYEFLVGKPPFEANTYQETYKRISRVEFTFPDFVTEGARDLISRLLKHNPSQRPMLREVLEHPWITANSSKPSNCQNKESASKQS
# [2] = system: RAF proto-oncogene serine/threonine-protein kinase (Homo sapiens), P04049 [Y340D,Y341D]; assay: Inhibition of cRaf Y340D/Y341D mutant at 1 uM relative to control
# [3] = target: ALK tyrosine kinase receptor (Homo sapiens) (UniProt Q9UM73); assay: Inhibition of ALK at 1 uM relative to control
# [4] = target: Epidermal growth factor receptor (Homo sapiens) (UniProt P00533); assay: Inhibition of EGFR at 1 uM relative to control
# [5] = target: Serine/threonine-protein kinase mTOR (Homo sapiens) (UniProt P42345); assay: Inhibition of FRAP1 at 1 uM relative to control
# [6] = target: Aurora kinase A (Homo sapiens) (UniProt O14965); assay: Inhibition of AURKA at 1 uM relative to control
# [7] = target: 3-phosphoinositide-dependent protein kinase 1 (Homo sapiens) (UniProt O15530); assay: Inhibition of PDK1 at 1 uM relative to control
# [8] = target: Tyrosine-protein kinase JAK2 (Homo sapiens) (UniProt O60674); assay: Inhibition of JAK2 at 1 uM relative to control
# [9] = target: Ephrin type-A receptor 1 (Homo sapiens) (UniProt P21709); assay: Inhibition of EPHA1 at 1 uM relative to control
# [10] = target: Inhibitor of nuclear factor kappa-B kinase subunit epsilon (Homo sapiens) (UniProt Q14164); assay: Inhibition of IKK epsilon at 1 uM relative to control
# [11] = target: Aurora kinase C (Homo sapiens) (UniProt Q9UQB9); assay: Inhibition of AURKC at 1 uM relative to control
# [12] = target: High affinity nerve growth factor receptor (Homo sapiens) (UniProt P04629); assay: Inhibition of NTRK1 at 1 uM relative to control
# [13] = target: Insulin-like growth factor 1 receptor (Homo sapiens) (UniProt P08069); assay: Inhibition of IGF1R at 1 uM relative to control
# [14] = target: Receptor tyrosine-protein kinase erbB-2 (Homo sapiens) (UniProt P04626); assay: Inhibition of ERBB2 at 1 uM relative to control
# [15] = target: Angiopoietin-1 receptor (Homo sapiens) (UniProt Q02763); assay: Inhibition of TEK at 1 uM relative to control
# [16] = target: Receptor-type tyrosine-protein kinase FLT3 (Homo sapiens) (UniProt P36888); assay: Inhibition of FLT3 at 1 uM relative to control
# [17] = target: RAC-alpha serine/threonine-protein kinase (Homo sapiens) (UniProt P31749); assay: Inhibition of AKT1 at 1 uM relative to control
# [18] = target: 5'-AMP-activated protein kinase catalytic subunit alpha-1 (Homo sapiens) (UniProt Q13131); assay: Inhibition of AMPK alpha-1/beta-1/gamma-1 at 1 uM relative to control
# [19] = target: Tyrosine-protein kinase ABL1 (Homo sapiens) (UniProt P00519); assay: Inhibition of ABL1 at 1 uM relative to control
# [20] = target: Aurora kinase B (Homo sapiens) (UniProt Q96GD4); assay: Inhibition of AURKB at 1 uM relative to control
# [21] = target: Proto-oncogene tyrosine-protein kinase Src (Homo sapiens) (UniProt P12931); assay: Inhibition of SRC at 1 uM relative to control
# [22] = target: Cyclin-dependent kinase 2 (Homo sapiens) (UniProt P24941); assay: Inhibition of CDK2/Cyclin A at 1 uM relative to control
# [23] = target: Aurora kinase B (Homo sapiens) (UniProt Q96GD4); assay: Inhibition of Aurora kinase B in human HCT116 cells assessed as reduced phosphorylated histone H3 levels by Western blot; type: cell-based; conditions: HCT-116
# Method in brief: (§1)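 HCT-116 cells, 4 × 10^5 per well, were seeded for 24 h and synchronized with 40 ng/mL nocodazole for 16 h. They were then exposed to compound at 0.625–40 µM for 2 h at 37 °C. Cells were lysed in SDS sample buffer (pH 6.8, 2% SDS) at 95 °C for 10 min, and 50 µg was run on SDS-PAGE. Blots were probed for phospho-Aurora A (Thr288) and phospho-histone H3 (Ser10) with HRP detection.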
# [24] = target: Hepatocyte growth factor receptor (Homo sapiens) (UniProt P08581); assay: Inhibition of cMET at 1 uM relative to control
# [25] = target: Proto-oncogene tyrosine-protein kinase receptor Ret (Homo sapiens) (UniProt P07949); assay: Inhibition of RET at 1 uM relative to control
# [26] = target: Aurora kinase A (Homo sapiens) (UniProt O14965); assay: Inhibition of Aurora kinase A Thr288 autophosphorylation in human HCT116 cells by Western blot; type: cell-based; conditions: HCT-116; method in brief: as §1
# [27] = target: Vascular endothelial growth factor receptor 1 (Homo sapiens) (UniProt P17948); assay: Inhibition of FLT1 at 1 uM relative to control
# [28] = target: Glycogen synthase kinase-3 beta (Homo sapiens) (UniProt P49841); assay: Inhibition of GSK3-beta at 1 uM relative to control
# [29] = target: Phosphatidylinositol 4,5-bisphosphate 3-kinase catalytic subunit gamma isoform (Homo sapiens) (UniProt P48736); assay: Inhibition of PIK3CG at 1 uM relative to control
# [30] = target: Serine/threonine-protein kinase Chk1 (Homo sapiens) (UniProt O14757); assay: Inhibition of CHK1 at 1 uM relative to control
# [31] = target: Serine/threonine-protein kinase PLK1 (Homo sapiens) (UniProt P53350); assay: Inhibition of PLK1 at 1 uM relative to control
# [32] = target: Mast/stem cell growth factor receptor Kit (Homo sapiens) (UniProt P10721); assay: Inhibition of KIT at 1 uM relative to control
# [33] = target: Mitogen-activated protein kinase 14 (Homo sapiens) (UniProt Q16539); assay: Inhibition of MAPK14 at 1 uM relative to control
# Sequence of Mitogen-activated protein kinase 14 (Homo sapiens) (Q16539 whole entry): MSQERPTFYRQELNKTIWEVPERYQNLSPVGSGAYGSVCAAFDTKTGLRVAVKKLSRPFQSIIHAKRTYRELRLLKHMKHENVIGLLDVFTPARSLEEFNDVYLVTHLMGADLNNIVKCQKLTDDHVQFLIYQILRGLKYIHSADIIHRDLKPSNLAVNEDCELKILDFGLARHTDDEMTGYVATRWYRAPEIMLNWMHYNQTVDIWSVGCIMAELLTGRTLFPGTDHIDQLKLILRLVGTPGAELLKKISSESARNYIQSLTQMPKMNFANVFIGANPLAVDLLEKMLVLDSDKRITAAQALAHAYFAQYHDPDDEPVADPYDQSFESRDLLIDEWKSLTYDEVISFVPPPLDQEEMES
# Sequence of Aurora kinase A (Homo sapiens) (O14965 whole entry): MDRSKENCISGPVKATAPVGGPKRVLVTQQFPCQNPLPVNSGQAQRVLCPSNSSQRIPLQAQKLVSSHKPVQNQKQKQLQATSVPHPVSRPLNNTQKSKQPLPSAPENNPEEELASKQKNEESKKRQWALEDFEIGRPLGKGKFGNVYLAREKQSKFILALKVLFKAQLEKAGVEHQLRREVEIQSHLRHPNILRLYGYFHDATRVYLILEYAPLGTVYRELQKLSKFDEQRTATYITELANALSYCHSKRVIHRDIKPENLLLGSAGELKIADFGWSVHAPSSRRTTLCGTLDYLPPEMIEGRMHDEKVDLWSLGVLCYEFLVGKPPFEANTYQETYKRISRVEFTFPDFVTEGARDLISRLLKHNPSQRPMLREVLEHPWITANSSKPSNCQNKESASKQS
# Sequence of Aurora kinase B (Homo sapiens) (Q96GD4 whole entry): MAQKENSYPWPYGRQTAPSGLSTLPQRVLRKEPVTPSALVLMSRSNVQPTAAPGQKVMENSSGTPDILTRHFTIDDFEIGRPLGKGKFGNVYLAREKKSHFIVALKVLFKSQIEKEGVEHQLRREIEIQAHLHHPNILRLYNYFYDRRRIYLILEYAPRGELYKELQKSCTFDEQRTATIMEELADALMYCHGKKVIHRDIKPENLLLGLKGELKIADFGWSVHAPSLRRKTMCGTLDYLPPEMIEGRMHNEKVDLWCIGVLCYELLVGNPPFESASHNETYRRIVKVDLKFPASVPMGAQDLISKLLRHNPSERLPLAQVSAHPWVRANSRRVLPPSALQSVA
# Sequence of 5'-AMP-activated protein kinase catalytic subunit alpha-1 (Homo sapiens) (Q13131 whole entry, looked up): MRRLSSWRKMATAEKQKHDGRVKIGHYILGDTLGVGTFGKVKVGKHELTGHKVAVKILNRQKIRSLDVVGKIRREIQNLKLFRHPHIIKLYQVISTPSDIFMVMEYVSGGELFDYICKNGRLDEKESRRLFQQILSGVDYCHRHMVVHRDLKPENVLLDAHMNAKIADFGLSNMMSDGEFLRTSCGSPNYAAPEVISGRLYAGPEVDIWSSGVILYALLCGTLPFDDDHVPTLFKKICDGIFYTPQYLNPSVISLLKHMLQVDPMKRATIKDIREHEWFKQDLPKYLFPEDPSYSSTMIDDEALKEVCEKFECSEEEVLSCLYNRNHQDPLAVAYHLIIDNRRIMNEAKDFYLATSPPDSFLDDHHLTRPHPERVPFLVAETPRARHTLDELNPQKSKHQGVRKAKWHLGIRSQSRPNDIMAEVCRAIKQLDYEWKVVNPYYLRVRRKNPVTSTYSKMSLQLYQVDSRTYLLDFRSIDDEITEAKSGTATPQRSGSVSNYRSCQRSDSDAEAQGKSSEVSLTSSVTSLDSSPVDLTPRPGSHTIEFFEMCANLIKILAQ
# Sequence of Proto-oncogene tyrosine-protein kinase Src (Homo sapiens) (P12931 2-536 limits assumed): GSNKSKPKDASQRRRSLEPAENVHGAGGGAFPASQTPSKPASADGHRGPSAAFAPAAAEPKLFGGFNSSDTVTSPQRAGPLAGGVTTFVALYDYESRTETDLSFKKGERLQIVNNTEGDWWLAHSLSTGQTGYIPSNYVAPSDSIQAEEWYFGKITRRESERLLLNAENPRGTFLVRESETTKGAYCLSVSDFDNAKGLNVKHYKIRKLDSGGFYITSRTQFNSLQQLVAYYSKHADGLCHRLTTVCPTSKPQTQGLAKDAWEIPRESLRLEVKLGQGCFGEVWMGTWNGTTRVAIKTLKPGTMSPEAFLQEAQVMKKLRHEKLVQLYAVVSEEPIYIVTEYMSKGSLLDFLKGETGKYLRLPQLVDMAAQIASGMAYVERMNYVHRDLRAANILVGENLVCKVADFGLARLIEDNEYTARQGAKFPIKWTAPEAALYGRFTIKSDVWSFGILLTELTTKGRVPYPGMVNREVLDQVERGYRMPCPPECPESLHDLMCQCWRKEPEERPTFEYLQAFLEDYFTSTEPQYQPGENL
# Sequence of Receptor tyrosine-protein kinase erbB-2 (Homo sapiens) (P04626 whole entry): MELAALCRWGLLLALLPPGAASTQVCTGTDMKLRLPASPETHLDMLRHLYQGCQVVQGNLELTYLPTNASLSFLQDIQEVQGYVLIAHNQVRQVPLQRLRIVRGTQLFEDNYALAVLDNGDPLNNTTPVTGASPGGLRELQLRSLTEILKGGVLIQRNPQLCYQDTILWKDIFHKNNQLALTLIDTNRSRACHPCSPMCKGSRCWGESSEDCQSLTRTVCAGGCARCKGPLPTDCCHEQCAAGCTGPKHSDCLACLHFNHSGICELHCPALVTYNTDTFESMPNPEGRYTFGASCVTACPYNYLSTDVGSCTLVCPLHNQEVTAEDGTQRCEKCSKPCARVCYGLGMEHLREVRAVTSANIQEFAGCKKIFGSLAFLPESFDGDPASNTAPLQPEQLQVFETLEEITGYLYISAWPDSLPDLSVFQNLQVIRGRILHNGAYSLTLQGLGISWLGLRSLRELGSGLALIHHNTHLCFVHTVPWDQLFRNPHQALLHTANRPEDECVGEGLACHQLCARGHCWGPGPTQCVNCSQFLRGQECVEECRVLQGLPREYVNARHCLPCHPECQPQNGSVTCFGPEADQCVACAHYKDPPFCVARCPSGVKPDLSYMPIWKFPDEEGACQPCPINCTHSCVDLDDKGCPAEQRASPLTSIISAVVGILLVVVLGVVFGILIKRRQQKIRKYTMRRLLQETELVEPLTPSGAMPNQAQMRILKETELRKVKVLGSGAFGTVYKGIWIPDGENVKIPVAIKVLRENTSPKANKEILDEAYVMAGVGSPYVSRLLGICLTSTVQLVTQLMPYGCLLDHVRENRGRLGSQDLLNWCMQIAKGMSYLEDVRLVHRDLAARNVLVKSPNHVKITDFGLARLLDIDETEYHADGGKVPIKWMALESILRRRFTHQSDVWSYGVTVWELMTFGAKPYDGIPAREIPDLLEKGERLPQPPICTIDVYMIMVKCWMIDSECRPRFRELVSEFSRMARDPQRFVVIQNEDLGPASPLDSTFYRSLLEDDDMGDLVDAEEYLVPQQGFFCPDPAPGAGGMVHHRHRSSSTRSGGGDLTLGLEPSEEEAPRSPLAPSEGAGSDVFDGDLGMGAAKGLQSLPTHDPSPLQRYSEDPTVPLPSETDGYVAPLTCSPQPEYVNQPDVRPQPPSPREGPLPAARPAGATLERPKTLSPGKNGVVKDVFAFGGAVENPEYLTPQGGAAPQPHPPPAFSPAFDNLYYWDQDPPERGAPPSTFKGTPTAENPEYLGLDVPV
# Sequence of Aurora kinase C (Homo sapiens) (Q9UQB9 whole entry): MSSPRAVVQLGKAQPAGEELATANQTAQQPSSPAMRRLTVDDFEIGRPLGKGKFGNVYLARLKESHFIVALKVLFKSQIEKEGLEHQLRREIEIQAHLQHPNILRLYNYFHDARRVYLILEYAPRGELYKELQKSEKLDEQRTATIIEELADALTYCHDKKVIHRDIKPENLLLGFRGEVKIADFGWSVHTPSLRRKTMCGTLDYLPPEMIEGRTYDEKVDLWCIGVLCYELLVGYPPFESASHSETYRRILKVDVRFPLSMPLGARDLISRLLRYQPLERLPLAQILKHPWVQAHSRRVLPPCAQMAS
# Sequence of Angiopoietin-1 receptor (Homo sapiens) (Q02763 whole entry): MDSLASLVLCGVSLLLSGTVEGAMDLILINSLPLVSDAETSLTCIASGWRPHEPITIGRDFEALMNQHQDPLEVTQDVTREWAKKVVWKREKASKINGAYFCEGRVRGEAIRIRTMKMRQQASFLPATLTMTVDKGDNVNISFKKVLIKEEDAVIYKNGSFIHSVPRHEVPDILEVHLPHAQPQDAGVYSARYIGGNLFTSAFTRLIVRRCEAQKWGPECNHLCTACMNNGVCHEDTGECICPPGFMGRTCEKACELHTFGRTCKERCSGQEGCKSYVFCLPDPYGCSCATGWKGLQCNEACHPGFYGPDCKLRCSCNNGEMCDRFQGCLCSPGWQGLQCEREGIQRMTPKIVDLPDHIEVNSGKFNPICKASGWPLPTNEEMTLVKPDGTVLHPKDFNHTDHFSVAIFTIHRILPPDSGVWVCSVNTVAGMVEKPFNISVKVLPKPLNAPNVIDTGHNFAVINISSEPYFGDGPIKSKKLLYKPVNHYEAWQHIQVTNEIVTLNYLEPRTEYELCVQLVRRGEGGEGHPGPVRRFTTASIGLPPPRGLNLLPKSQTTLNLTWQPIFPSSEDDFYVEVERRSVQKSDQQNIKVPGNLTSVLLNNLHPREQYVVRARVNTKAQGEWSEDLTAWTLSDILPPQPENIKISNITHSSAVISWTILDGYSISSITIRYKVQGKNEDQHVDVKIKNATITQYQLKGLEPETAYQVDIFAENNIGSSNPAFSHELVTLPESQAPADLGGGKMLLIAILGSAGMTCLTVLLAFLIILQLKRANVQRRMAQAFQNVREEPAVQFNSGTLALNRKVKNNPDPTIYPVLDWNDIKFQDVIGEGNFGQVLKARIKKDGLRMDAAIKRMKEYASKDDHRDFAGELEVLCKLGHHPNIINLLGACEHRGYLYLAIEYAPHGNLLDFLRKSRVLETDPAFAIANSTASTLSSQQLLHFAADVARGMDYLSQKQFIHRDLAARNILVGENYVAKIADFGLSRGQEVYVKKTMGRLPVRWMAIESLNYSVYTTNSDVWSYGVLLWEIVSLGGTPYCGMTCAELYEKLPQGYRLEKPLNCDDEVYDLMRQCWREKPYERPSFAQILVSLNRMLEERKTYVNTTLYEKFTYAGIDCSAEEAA
compound,measurement,setting,value
COc1ccc(/C=N/Nc2[nH]nc(C)c2C(=O)N(C)c2ccccc2)cc1,IC50,Aurora kinase A,> 50000 nM
COc1ccc(/C=N/Nc2[nH]nc(C)c2C(=O)NCCCc2ccccc2)cc1,IC50,Aurora kinase A,1940 nM
COc1ccc(/C=N/Nc2[nH]nc(C)c2C(=O)Nc2ccccc2OC)cc1,IC50,Aurora kinase A,1090 nM
CCOC(=O)c1c(C)n[nH]c1N/N=C/Cc1ccccc1,inhibition,[1],3.6%
CCOC(=O)c1c(C)n[nH]c1N/N=C/c1ccccc1,inhibition,[1],16.4%
COc1ccc(/C=N/Nc2[nH]nc(C)c2C(=O)Nc2ccc(NC(C)=O)cc2)cc1,IC50,Aurora kinase A,719 nM
CCOC(=O)c1c(C)n[nH]c1N/N=C/c1ccc2[nH]ccc2c1,inhibition,[1],50%
same,IC50,Aurora kinase A,11500 nM
COc1ccc(/C=N/Nc2[nH]nc(C)c2C(=O)NCCc2c[nH]c3ccccc23)cc1,IC50,Aurora kinase A,1070 nM
CCOC(=O)c1c(C)n[nH]c1N/N=C(\C)c1ccc(OC)cc1,inhibition,[1],18.2%
COc1ccc(/C=N/Nc2[nH]nc(C)c2C(=O)NCCc2ccccc2)cc1,IC50,Aurora kinase A,1350 nM
COc1ccc(/C=N/Nc2[nH]nc(C)c2C(=O)NCCc2c[nH]cn2)cc1,IC50,Aurora kinase A,1940 nM
COc1ccc(/C=N/Nc2[nH]nc(C)c2C(=O)NCCc2cccc(OC)c2)cc1,IC50,Aurora kinase A,2900 nM
COc1ccc(/C=N/Nc2[nH]nc(C)c2C(=O)Nc2ccc(OC)cc2)cc1,IC50,Aurora kinase A,460 nM
COc1ccc(/C=N/Nc2[nH]nc(C)c2C(=O)NCc2cccc(NC(C)=O)c2)cc1,IC50,Aurora kinase A,1750 nM
CCOC(=O)c1c(C)n[nH]c1N/N=C/c1ccc(OC)cc1,inhibition,[1],33.9%
same,IC50,Aurora kinase A,15100 nM
COc1ccc(/C=N/Nc2[nH]nc(C)c2C(=O)NCc2ccc(OC)cc2)cc1,IC50,Aurora kinase A,1620 nM
COc1ccc(/C=N/Nc2[nH]nc(C)c2C(=O)Nc2cccc(NC(C)=O)c2)cc1,inhibition,[2],-1%
same,inhibition,[3],1%
same,inhibition,[4],8%
same,inhibition,[5],-6%
same,inhibition,[6],91%
same,inhibition,[7],17%
same,inhibition,[8],56%
same,inhibition,[9],51%
same,inhibition,[10],-8%
same,inhibition,[11],45%
same,inhibition,[12],66%
same,inhibition,[13],11%
same,inhibition,[14],26%
same,inhibition,[15],4%
same,inhibition,[16],48%
same,inhibition,[17],13%
same,inhibition,[18],31%
same,inhibition,[19],17%
same,inhibition,[20],36%
same,inhibition,[21],33%
same,inhibition,[22],48%
same,Activity,[23],Dose-dependent effect
same,inhibition,[24],19%
same,inhibition,[25],76%
same,Activity,[26],Dose-dependent effect
same,inhibition,[27],27%
same,inhibition,[28],32%
same,inhibition,[29],-3%
same,inhibition,[30],21%
same,inhibition,[31],11%
same,inhibition,[32],61%
same,inhibition,[33],19%
COc1ccc(/C=N/Nc2[nH]nc(C)c2C(=O)NCCc2cccnc2)cc1,IC50,Aurora kinase A,1480 nM
COc1ccc(/C=N/Nc2[nH]nc(C)c2C(=O)NCCc2ccc(OC)cc2)cc1,IC50,Aurora kinase A,1580 nM
COc1ccc(/C=N/Nc2[nH]nc(C)c2C(=O)N(C)Cc2ccccc2)cc1,IC50,Aurora kinase A,> 50000 nM
COc1ccc(/C=N/Nc2[nH]nc(C)c2C(=O)Nc2ccc(OC)c(OC)c2)cc1,IC50,Aurora kinase A,960 nM
CCOC(=O)c1c(C)n[nH]c1N/N=C/c1ccc(F)cc1,inhibition,[1],36.5%
COc1ccc(/C=N/Nc2[nH]nc(C)c2C(=O)NCc2cccc(OC)c2)cc1,IC50,Aurora kinase A,838 nM
COc1ccc(/C=N/Nc2[nH]nc(C)c2C(=O)NCc2ccccc2)cc1,IC50,Aurora kinase A,1580 nM
COc1ccc(/C=N/Nc2[nH]nc(C)c2C(=O)Nc2ccc(F)cc2)cc1,IC50,Aurora kinase A,1450 nM
CCOC(=O)c1c(C)n[nH]c1N/N=C/c1cccc2[nH]ccc12,inhibition,[1],50.3%
same,IC50,Aurora kinase A,13700 nM
COc1ccc(/C=N/Nc2[nH]nc(C)c2C(=O)Nc2ccccc2)cc1,IC50,Aurora kinase A,804 nM
CCOC(=O)c1c(C)n[nH]c1N/N=C/c1ccc(N2CCN(C)CC2)cc1,inhibition,[1],41%
COc1ccc(/C=N/Nc2[nH]nc(C)c2C(=O)OCc2ccccc2)cc1,IC50,Aurora kinase A,5250 nM
COc1ccc(/C=N/Nc2[nH]nc(C)c2C(=O)Nc2cccc(OC)c2)cc1,IC50,Aurora kinase A,449 nM
COc1ccc(/C=N/Nc2[nH]nc(C)c2C(=O)Nc2ccc(N(C)C)cc2)cc1,IC50,Aurora kinase A,1570 nM
CCOC(=O)c1c(C)n[nH]c1N/N=C/c1ccc(-c2ccccc2)cc1,inhibition,[1],27.5%
